Assay results taken from ChEMBL document CHEMBL1134251, “Quinazolines as cyclin dependent kinase inhibitors” (Bioorg Med Chem Lett, 2001).
pIC50: −log10 of the molar value.

What was measured:
[1] = biological target: Cyclin-dependent kinase 2/cyclin E (Homo sapiens, UniProt P24941); assay: In vitro inhibitory activity against human cyclin dependent kinase (CDK2/E); type: protein-complex assay
[2] = biological target: Cyclin-dependent kinase 4/cyclin D1 (Homo sapiens, UniProt P11802); assay: In vitro inhibitory activity against human cyclin dependent kinase (CDK4/D1); type: protein-complex assay
Cyclin-dependent kinase 4/cyclin D1, sequence (P11802 whole entry): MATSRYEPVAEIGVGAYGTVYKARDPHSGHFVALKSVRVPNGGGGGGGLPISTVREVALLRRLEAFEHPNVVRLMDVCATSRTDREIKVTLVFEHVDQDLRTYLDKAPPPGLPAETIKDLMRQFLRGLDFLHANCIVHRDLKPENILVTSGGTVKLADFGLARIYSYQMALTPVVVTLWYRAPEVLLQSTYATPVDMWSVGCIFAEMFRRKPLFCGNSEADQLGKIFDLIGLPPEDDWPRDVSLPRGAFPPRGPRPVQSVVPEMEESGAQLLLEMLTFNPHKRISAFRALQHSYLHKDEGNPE
Cyclin-dependent kinase 4/cyclin D1, sequence (P24385 whole entry, further chain): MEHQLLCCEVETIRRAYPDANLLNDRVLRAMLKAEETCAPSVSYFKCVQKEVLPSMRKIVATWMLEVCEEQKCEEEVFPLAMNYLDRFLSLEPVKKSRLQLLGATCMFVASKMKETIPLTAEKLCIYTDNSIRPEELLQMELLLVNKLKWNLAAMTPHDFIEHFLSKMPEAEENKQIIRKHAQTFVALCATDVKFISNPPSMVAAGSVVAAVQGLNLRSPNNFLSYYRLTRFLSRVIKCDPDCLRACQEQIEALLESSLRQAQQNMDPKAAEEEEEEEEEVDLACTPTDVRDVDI

[3] = system: AG1523; assay: Inhibition of SRB AG1523 cancer cell proliferation; type: functional, cell-based; conditions: Homo sapiens, in the assay text read “normal human fibroblast cell” for “cancer cell”
How it was run: (§1)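 Growth-inhibition assay in HCT 116 cancer cells, with IC50 as the read-out. AG1523 cells are normal human fibroblasts and were run under the same assay conditions as HCT 116.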

[4] = system: HCT-116; assay: Inhibition SRB HCT 116 cancer cell proliferation; type: functional, cell-based; conditions: Homo sapiens; how it was run: as §1
[5] = biological target: Cyclin-dependent kinase 2/cyclin A (Homo sapiens, UniProt P24941); assay: Inhibition of human cyclin dependent kinase 2 (CDK2/A); type: protein-complex assay
[6] = biological target: T1, Cyclin-dependent kinase 1/cyclin B (Homo sapiens, UniProt P06493); assay: Inhibition of human cyclin dependent kinase 1 (CDC2/B); type: protein-complex assay
[7] = biological target: Cyclin-dependent kinase 4/cyclin D1 (Homo sapiens) (UniProt P11802+P24385); assay: Inhibition of human cyclin dependent kinase 4 (CDK4/D1) at 50 uM; type: protein-complex assay; set-up: scale not given: the % may be the effect or the level left
[8] = biological target: T1, Cyclin-dependent kinase 1/cyclin B; assay: Inhibition of human cyclin dependent kinase 1 (CDK1/B); type: protein-complex assay
[9] = Inhibition of human cyclin dependent kinase 6 (CDK6/D2)

SMILES | pIC50 [1] | pIC50 [2] | other results
OCC1CCCN1c1nc(C(F)(F)F)nc2ccccc12 (stereo not drawn) | 4.83 | 4.20 | 
Fc1cc(F)cc(CNc2nc(C(F)(F)F)nc3ccccc23)c1 | 5.05 | < 4.72 | 
CC(C)(C)Nc1nc(C(F)(F)F)nc2ccc(-c3ccc(Cl)cc3Cl)cc12 | < 4.92 | < 5.62 | 
CCCC(C)Nc1nc(C(F)(F)F)nc2ccccc12 (stereo not drawn) | 3.61 | 3.92 | 
CC(C)(C)Nc1nc(Nc2ccccc2)nc2ccccc12 | < 4.47 | < 3.77 | 
Fc1cccc(CNc2nc(C(F)(F)F)nc3ccccc23)c1 | 4.81 | < 4.41 | 
COc1ccc(-c2ccc3nc(C(F)(F)F)nc(NC(C)(C)C)c3c2)cc1 | 5.00 | < 4.57 | 
CC(C)(C)Nc1nc(C(F)(F)F)nc2ccc(-c3cccc(N)c3)cc12 |  | < 5.68 | 
CC(C)(C)Nc1nc(C(F)(F)F)nc2ccc(-c3cccc(C(N)=O)c3)cc12 | 5.89 | < 5.60 | 
CC(C)(C)Nc1nc(C(=O)O)nc2ccccc12 | < 3.09 | < 3.39 | 
CC(C)S(=O)(=O)Nc1nc(C(F)(F)F)nc2ccccc12 | < 4.51 | < 3.80 | 
CC(C)(Nc1nc(C(F)(F)F)nc2ccccc12)c1ccccc1 | 4.85 | < 3.82 | 
CC(C)(C)Nc1nc(C(N)=O)nc2ccccc12 | 3.78 | < 3.31 | 
CC(C)(C)Nc1nc(C(F)(F)F)nc2ccc(-c3ccc(N)cc3)cc12 | 5.96 | < 5.96 | 
COc1ccccc1-c1ccc2nc(C(F)(F)F)nc(NC(C)(C)C)c2c1 | 6.00 | < 5.57 | 
CC(C)(C)Nc1nc(C(F)(F)C(F)(F)F)nc2ccccc12 | 4.92 | < 4.70 | 
C[C@H](Nc1nc(C(F)(F)F)nc2ccccc12)c1ccccc1 | 4.51 |  | Activity [7]: 40%
CC(C)(C)Nc1nc(C(F)(F)F)nc2ccc(-c3ccco3)cc12 | 5.92 | < 5.52 | 
CCOC(=O)c1nc(NC(C)(C)C)c2ccccc2n1 | < 5.24 | 3.77 | 
CC(C)(C)Nc1nc(C(F)(F)F)nc2ccc(-c3ccc(Cl)cc3)cc12 | 5.59 | < 4.59 | 
CC(C)(C)Nc1nc(C(F)(F)F)nc2ccc(C(F)(F)F)cc12 | 6.10 | < 4.43 | pIC50 [3]: < 4.23; pIC50 [5]: 5.69; pIC50 [8]: < 6.13; pIC50 [9]: 4.25; pIC50 [4]: 4.73
CC(C)(C)Nc1ncnc2ccccc12 | < 4.30 | < 3.61 | 
OC1CCCN(c2nc(C(F)(F)F)nc3ccccc23)C1 (stereo not drawn) | 4.49 | < 4.08 | 
CC(Nc1nc(C(F)(F)F)nc2ccccc12)c1ccc(F)cc1 (stereo not drawn) | 4.78 |  | Activity [7]: 35%
CC(C)(C)Nc1nc(-c2ccccc2)nc2ccccc12 |  | < 3.44 | 
COc1cccc(-c2ccc3nc(C(F)(F)F)nc(NC(C)(C)C)c3c2)c1 | 5.48 | < 5.17 | 

Continued by rising pIC50 [2], values first:

pIC50 [1] | pIC50 [2] | SMILES | other results
5.17 | 4.23 | CC(Nc1nc(C(F)(F)F)nc2ccccc12)c1ccccc1 (stereo not drawn) | 
5.49 | 4.41 | C[C@@H](Nc1nc(C(F)(F)F)nc2ccccc12)c1ccccc1 | 
4.87 | 4.62 | C#CC(C)(C)Nc1nc(C(Cl)(Cl)Cl)nc2ccccc12 | pIC50 [8]: 4.46; pIC50 [4]: 4.82
5.94 | 4.74 | CC(C)(C)Nc1nc(C(F)(F)F)nc2ccc(O)cc12 | pIC50 [3]: < 4.74; pIC50 [4]: 5.14
5.85 | 4.77 | CCC(C)(C)Nc1nc(C(F)(F)F)nc2ccccc12 | 
5.64 | 4.82 | CC(C)(CO)Nc1nc(C(F)(F)F)nc2ccccc12 | 
5.82 | 4.84 | CC(C)(C)Nc1nc(C(F)(F)F)nc2ccccc12 | pIC50 [3]: < 4.13; pIC50 [4]: 4.69
6.03 | 4.85 | CC(C)(C)Nc1nc(C(F)(F)F)nc2ccc(NC=O)cc12 | pIC50 [4]: 5.24
6.00 | 4.92 | CC(C)(C)Nc1nc(C(F)(F)F)nc2ccc(-c3cccc(O)c3)cc12 | 
5.21 | 4.92 | CC(C)(C)Nc1nc(C(Cl)(Cl)Cl)nc2ccccc12 | pIC50 [5]: 4.59; pIC50 [6]: 4.64; pIC50 [4]: 4.60
6.15 | 4.96 | CC(C)(C)Nc1nc(C(F)(F)F)nc2ccc(-c3ccc(O)cc3)cc12 | 
5.92 | 5.08 | CC(C)(C)Nc1nc(C(F)(F)F)nc2ccc(-c3ccc(-c4cccnc4)cc3)cc12 | 
 | 5.08 | CC(C)(C)Nc1nc(C(F)(F)F)nc2ccc(-c3cccnc3)cc12 | 
5.74 | 5.11 | CC(C)(C)Nc1nc(C(F)(F)F)nc2ccc(-c3ccccc3)cc12 | 
5.93 | 5.19 | CC(C)(C)Nc1nc(C(F)(F)F)nc2ccc(-c3cccs3)cc12 | 
6.26 | 5.45 | CC(C)(C)Nc1nc(C(F)(F)F)nc2ccc(-c3ccsc3)cc12 | pIC50 [3]: < 4.55; pIC50 [4]: 4.74
